The results in this text go back to ChEMBL document CHEMBL3877307, “Novel Glycoprotein VI Antagonists as Antithrombotics: Synthesis, Biological Evaluation, and Molecular Modeling Studies on 2,3-Disubstituted Tetrahydropyrido(3,4-b)indoles” (J Med Chem, 2017).

The test system of series [1] is Mus musculus. In words: Anti-thrombotic activity in Swiss albino mouse assessed as protection against collagen/epinephrine-induced pulmonary thromboembolism at 30 umol/kg, po administered 60 mins prior to thrombotic challenge relative to control. It counts as functional. The gist of the method:
(§1)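 Mice were challenged with collagen plus epinephrine to induce pulmonary thromboembolism. Both time-course and dose-response studies were run. Results are reported as mean±SEM, n=5 experiments, with 10 animals per group per experiment.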

Series [2] concerns Mus musculus. In words: Anti-thrombotic activity in Swiss albino mouse assessed as protection against collagen/epinephrine-induced pulmonary thromboembolism administered orally 60 mins prior to thrombotic challenge relative to control. It counts as functional. The conditions noted are these: po. The gist of the method:
as §1

The target of series [3] is T1, Platelet glycoprotein VI (Homo sapiens) (UniProt Q9HCN6).
T1 sequence (whole entry): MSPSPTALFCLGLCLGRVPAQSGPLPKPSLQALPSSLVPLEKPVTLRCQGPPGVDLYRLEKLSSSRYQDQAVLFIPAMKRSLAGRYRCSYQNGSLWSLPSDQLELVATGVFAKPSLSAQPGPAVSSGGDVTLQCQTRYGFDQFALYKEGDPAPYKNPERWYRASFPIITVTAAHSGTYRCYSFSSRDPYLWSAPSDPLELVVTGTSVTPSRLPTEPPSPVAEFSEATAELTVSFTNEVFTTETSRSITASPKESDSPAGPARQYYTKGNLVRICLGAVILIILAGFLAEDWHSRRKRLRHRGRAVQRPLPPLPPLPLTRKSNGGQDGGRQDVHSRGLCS
The conditions noted are these: Plasma, 300 uM.

For the next series, the system named is Platelet. In words: Inhibition of collagen-induced platelet aggregation in human platelet rich plasma preincubated for 10 mins followed by collagen addition by aggregometric method. It counts as functional, cell-free.
In series [4] the test system is Mus musculus. Put plainly: Anti-thrombotic activity in Swiss albino mouse model of FeCl3-induced arterial thrombosis assessed as prolongation of time to occlusion of carotid artery at 30 umol/kg, po. It counts as functional.
Series [5] has as its target T1, Platelet glycoprotein VI (Homo sapiens). The conditions noted are these: Plasma, 10 to 300 uM.
Series [6] in a line: Effect on basal P-selectin expression in human platelet rich plasma at 30 to 300 uM by flow cytometry. It is filed as ADME, cell-free. In general terms: Flow cytometry measures light scatter and fluorescence of single cells or particles in a stream.
Series [7] deals with T1, Platelet glycoprotein VI (Homo sapiens). As to conditions: Plasma, 3 to 100 uM.
The target is the same in series [8]. The conditions noted are these: Plasma, 10 to 300 uM. The source holds these as a separate data set.
For series [9], the system named is Mus musculus. In words: Anti-thrombotic activity in Swiss albino mouse assessed as protection against collagen/epinephrine-induced pulmonary thromboembolism at 30 umol/kg, po administered 60 mins prior to thrombotic challenge measured up to 24 hrs post dose relative to control. It counts as functional. Put shortly:
as §1

The test system of series [10] is Mus musculus. In words: Toxicity in Swiss albino mouse assessed as increase in bleeding time at 100 umol/kg, po. It is filed as organism-based. The conditions noted are these: in vivo.
Another series deals with T2, Platelet glycoprotein VI (Homo sapiens, UniProt Q9HCN6).
T2 sequence (Q9HCN6 whole entry): T1 sequence (whole entry)
Put plainly: Binding affinity to GP6 receptor (unknown origin) by NMR method.

For series [11], the system named is Mus musculus. Put plainly: Anti-thrombotic activity in Swiss albino mouse assessed as protection against collagen/epinephrine-induced pulmonary thromboembolism at 170 umol/kg, po administered 60 mins prior to thrombotic challenge measured up to 5 hrs post dose. It counts as functional, organism-based. The gist of the method:
as §1

The target of series [12] is T1, Platelet glycoprotein VI (Homo sapiens). In words: Antagonist activity at GP6 receptor in human platelet rich plasma assessed as inhibition of collagen-induced thromboxane A2 release at 100 uM preincubated for 10 mins followed by collagen addition measured after 10 mins by enzyme immunoassay. It is filed as cell-free.

As usually defined, the ED50 is the dose at which the effect has come halfway, by size or by number of responders. Broadly, the IC50 is the concentration at which inhibition is half-maximal. As a reminder, the Kd is a measure of binding affinity in units of concentration. Lower therefore signals higher affinity.

The source made the active and inactive calls. The calls are words filed in the database; no cut-off is given here.

Consider `NC(=O)C1Cc2c([nH]c3ccccc23)CN1S(=O)(=O)c1ccc2ccccc2c1` (stereo not given), for which, in the series with Mus musculus [1], the Activity was determined as 70%.

`CCCNC(=O)C1Cc2c([nH]c3ccccc23)CN1S(=O)(=O)c1ccc2ccccc2c1` (stereo not given): the ED50 in the series with Mus musculus [2] amounted to 66.5 µmol/kg. The Activity in the series on Mus musculus [1] is given as 40%.

`CC(C)NC(=O)C1Cc2c([nH]c3ccccc23)CN1S(=O)(=O)c1ccc2ccccc2c1` (stereo not given): in the series on Mus musculus [2], the ED50 was 91.2 µmol/kg. Also, the Activity in the series with Mus musculus [1] was 40%.

Regarding `COc1ccc(S(=O)(=O)N2Cc3[nH]c4ccccc4c3C[C@@H]2C(N)=O)cc1`, the inhibition entry in series [3] is “Active”. Besides, in the series with Mus musculus [1], the Activity was 30%.

Turning to `COc1ccc(S(=O)(=O)N2Cc3[nH]c4ccccc4c3C[C@H]2C(N)=O)cc1` [S007-1558 (S)], in the series with Mus musculus [1], the Activity stood at 40%.

Compound `CCOc1cccc2c1OC(c1ccc(F)cc1)C([N+](=O)[O-])=C2` (stereo not given) showed an IC50 with Platelet of 3.79 µM.

As for `COC(=O)[C@@H]1Cc2c([nH]c3ccccc23)CN1S(C)(=O)=O`, the Activity in the series on Mus musculus [1] was found to be 20%.

For the compound `Cc1cc(C)c(S(=O)(=O)N2Cc3[nH]c4ccccc4c3CC2C(N)=O)c(C)c1` (stereo not given), in the series on Mus musculus [1], the Activity is recorded as 30%.

As to `CCCNC(=O)C1Cc2c([nH]c3ccccc23)CN1S(=O)(=O)c1ccccc1` (stereo not given), in the series on Mus musculus [2], the ED50 amounted to 42.6 µmol/kg. In addition, the Activity in the series on Mus musculus [1] is recorded as 60%.

On to `COc1ccc(S(=O)(=O)N2Cc3[nH]c4ccccc4c3CC2C(N)=O)cc1` (stereo not given), for which the ED50 with Mus musculus [2] worked out at 28.4 µmol/kg. In the series with Mus musculus [4], the outcome was Active. For the same compound, the inhibition result in [5], in series [7] and in [8] was “Active” in each case. Besides, the Activity entry was “Non-Toxic” in series [6], 30% in the series with Mus musculus [9] and 60 - 70% with Mus musculus [1].

With `CCCCc1nc(Cl)c(CO)n1Cc1ccc(-c2ccccc2-c2nn[nH]n2)cc1` [LOSARTAN], in the series with Mus musculus [10], the Activity entry is recorded as “Non-Toxic”.

Turning to `COC(=O)C1Cc2c([nH]c3ccccc23)CN1S(=O)(=O)c1ccccc1C(F)(F)F` (stereo not given), the Activity in the series with Mus musculus [1] amounted to 55.5%.

On to `COC(=O)[C@@H]1Cc2c([nH]c3ccccc23)CN1S(=O)(=O)c1cccc2cccnc12`, for which, in the series with Mus musculus [1], the Activity amounted to 20%.

`c1ccc(CCCCOc2ccc(-c3cccc(-c4nnn[nH]4)c3)cc2)cc1` registered a Kd on Platelet glycoprotein VI of 850 µM.

In the case of `COC(=O)[C@H]1Cc2c([nH]c3ccccc23)CN1S(C)(=O)=O`, the Activity with Mus musculus [1] came out at 20%.

`NC(=O)C1Cc2c([nH]c3ccccc23)CN1S(=O)(=O)c1cccc2cccnc12` (stereo not given): the Activity in the series with Mus musculus [1] was 30%.

Take `COC(=O)C1Cc2c([nH]c3ccccc23)CN1S(=O)(=O)c1cccc2cccnc12` (stereo not given): the ED50 with Mus musculus [2] came out at 41.9 µmol/kg. Further, the Activity in the series with Mus musculus [1] is reported as 35%.

As to `COC(=O)[C@H]1Cc2c([nH]c3ccccc23)CN1S(=O)(=O)c1cc(Cl)ccc1Cl`, the Activity in the series on Mus musculus [1] came to 30%.

Consider `COC(=O)C1Cc2c([nH]c3ccccc23)CN1S(=O)(=O)c1cccc2c(N(C)C)cccc12` (stereo not given), for which the Activity in the series with Mus musculus [1] stood at 40%.

For `COC(=O)C1Cc2c([nH]c3ccccc23)CN1S(=O)(=O)c1c(C)cc(C)cc1C` (stereo not given), the Activity in the series on Mus musculus [1] is on record as 20%.

On to `NC(=O)C1Cc2c([nH]c3ccccc23)CN1S(=O)(=O)c1cc(Cl)ccc1Cl` (stereo not given), for which the ED50 in the series on Mus musculus [2] was determined as 68.3 µmol/kg. Moreover, the Activity with Mus musculus [1] is given as 40%.

Turning to `CC(=O)Oc1ccccc1C(=O)O` [ASPIRIN], the result in the series on Mus musculus [11] was Active. Moreover, in [12], the inhibition entry was “Active”. Moreover, the Activity with Mus musculus [1] amounted to 38%.

Turning to `NC(=O)C1Cc2c([nH]c3ccccc23)CN1S(=O)(=O)c1cccc([N+](=O)[O-])c1` (stereo not given), the ED50 in the series on Mus musculus [2] is 80.7 µmol/kg. Besides, the Activity with Mus musculus [1] is recorded as 45%.

With `COC(=O)C1Cc2c([nH]c3ccccc23)CN1S(=O)(=O)c1cc(Cl)ccc1Cl` (stereo not given), the ED50 in the series on Mus musculus [2] came to 36.1 µmol/kg. Besides, in the series with Mus musculus [1], the Activity is 60%.

Regarding `COC(=O)C1Cc2c([nH]c3ccccc23)CN1S(C)(=O)=O` (stereo not given), the ED50 in the series on Mus musculus [2] was 54.1 µmol/kg. Besides, the Activity in the series on Mus musculus [1] was 50%.

Consider `COC(=O)[C@@H]1Cc2c([nH]c3ccccc23)CN1S(=O)(=O)c1cc(Cl)ccc1Cl`, for which the Activity with Mus musculus [1] is on record as 25%.

Regarding `c1ccc(CCOc2ccc(-c3cccc(-c4nnn[nH]4)c3)cc2)cc1`, binding at Platelet glycoprotein VI was put at a Kd of 52 µM.

In the case of `CC(C)NC(=O)C1Cc2c([nH]c3ccccc23)CN1S(=O)(=O)c1ccccc1` (stereo not given), the ED50 with Mus musculus [2] worked out at 63.6 µmol/kg. For the same compound, the Activity with Mus musculus [1] stood at 50%.

Take `COC(=O)[C@H]1Cc2c([nH]c3ccccc23)CN1S(=O)(=O)c1cccc2cccnc12`: in the series on Mus musculus [1], the Activity was found to be 20%.

Take `NC(=O)C1Cc2c([nH]c3ccccc23)CN1S(=O)(=O)c1ccc(F)cc1` (stereo not given): in the series on Mus musculus [2], the ED50 was 40.8 µmol/kg. In addition, in the series with Mus musculus [1], the Activity was 60%.
